These results are taken from ChEMBL document CHEMBL1122845, “Inhibitors of blood platelet aggregation. Effects of some 1,2-benzisothiazol-3-ones on platelet responsiveness to adenosine diphosphate and collagen” (J Med Chem, 1985).

The species named for test [1] is Homo sapiens. In words: (§1) In vitro inhibitory activity against human platelet aggregation in the presence of collagen. In kind it is functional, organism-based.
The test system of test [2] is Homo sapiens. In words: The compound was tested ex vivo at a dose of 0.1 mmol/kg for ADP induced platelet aggregation in rat.
Test [3] deals with Cavia porcellus. The test can be described thus: Ex vivo inhibition of ADP induced guinea pig platelet aggregation following 0.08 mmol/kg administration. In kind it is functional. The essentials:
(§2)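 Fasted male rats (~200 g) or guinea pigs (~300 g), n=5-10, dosed orally (5 mL/kg) in 1% methylcellulose; methylcellulose alone as control. Killed with CO2 after 2 h. Vena cava blood citrated (102 mM rat, 129 mM guinea pig); PRP adjusted to 800000/µL (rat) or 500000/µL (guinea pig). EC25 for first-phase ADP aggregation (max 8 µM) interpolated from two 2-fold-spaced ADP levels. Dose ratio = treated/control mean EC25; Student's t-test. Some groups tested as pooled PRP.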

Test [4] relates to Cavia porcellus. The test can be described thus: The compound was tested ex vivo at a dose of 0.08 mmol/kg or collagen induced platelet aggregation in guinea pig. In kind it is functional. The essentials: (§3)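 Male rats (~200 g) or guinea pigs (~300 g), overnight fasted, n=5-10, received compound orally in 1% methylcellulose (5 mL/kg); vehicle-only controls. After 2 h, CO2 kill and vena cava blood into citrate (102 mM rat, 129 mM guinea pig). PRP set to 800000/µL (rat) or 500000/µL (guinea pig). Collagen EC50 (response of 50 mm; max 50 µg/mL) interpolated from a log plot. Dose ratio = treated/control mean EC50; t-test. Pooled PRP sometimes used.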

For test [5], the system named is Cavia porcellus. The test can be described thus: The compound was tested ex vivo at a dose of 0.15 mmol/kg for collagen induced platelet aggregation in guinea pig. In kind it is functional. The essentials: as §3
Test [6] deals with Rattus norvegicus. In words: The compound was tested ex vivo at a dose of 0.15 mmol/kg for ADP induced platelet aggregation in rat.
Test [7] concerns Cavia porcellus. In words: The compound was tested ex vivo at a dose of 0.15 mmol/kg for ADP induced platelet aggregation in guinea pig.
The test system of test [8] is Rattus norvegicus. The test can be described thus: The compound was tested ex vivo at a dose of 0.15 mmol/kg for collagen induced platelet aggregation in rat. In kind it is functional. The essentials:
as §3

Test [9] relates to Rattus norvegicus. The test can be described thus: The compound was tested at a dose of 0.15 mmol/kg ex vivo for ADP induced platelet aggregation in rat. In kind it is functional. The essentials: as §2
Test [10] concerns Rattus norvegicus. The test can be described thus: The compound was tested at a dose of 0.15 mmol/kg ex vivo for collagen induced platelet aggregation in rat. In kind it is functional. Summed up:
as §3

Test [11] concerns Cavia porcellus. In words: The compound was tested ex vivo at a dose of 0.15 mmol/kg for ADP induced platelet aggregation in guinea pig. It is filed as functional. Summed up: as §2
In test [12] the test system is Cavia porcellus. The test can be described thus: The compound was tested ex vivo at a dose of 0.15 mmol/kg for collagen induced platelet aggregation in guinea pig.
Test [13] is filed under the species Homo sapiens. The test is described as §1. It is filed as functional. Summed up: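 Aggregation measured photometrically in human citrated PRP (350000 platelets/µL, stirred at 1100 rpm). Compound or saline preincubated 3 min at 37 °C. Collagen at a just-maximal level chosen for each sample (typically 0.7-1.4 µg/mL). Maximum increase in light transmission measured. IC50 = concentration giving 50% inhibition.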

Test [14] relates to Rattus norvegicus. The test can be described thus: The compound was tested ex vivo at a dose of 0.3 mmol/kg for ADP induced platelet aggregation in rat. In kind it is functional. The essentials:
as §2

Test [15] deals with Rattus norvegicus. The test can be described thus: The compound was tested ex vivo at a dose of 0.15 mmol/kg for ADP induced platelet aggregation in rat. It is filed as functional. Summed up:
as §2

Test [16] deals with Cavia porcellus. The test can be described thus: The compound was tested ex vivo at a dose of 0.3 mmol/kg for ADP induced platelet aggregation in guinea pig. It is filed as functional. The essentials:
as §2

The subject of test [17] is Cavia porcellus. The test can be described thus: The compound was tested ex vivo at a dose of 0.08 mmol/kg for collagen induced platelet aggregation in guinea pig. In kind it is functional. The essentials:
as §3

In test [18] the test system is Cavia porcellus. The test can be described thus: The compound was tested ex vivo at a dose of 0.08 mmol/kg for ADP induced platelet aggregation in guinea pig. In kind it is functional. Summed up:
as §2

Test [19] deals with Cavia porcellus. In words: The compound was tested ex vivo at a dose of 0.3 mmol/kg for collagen induced platelet aggregation in guinea pig. It is filed as functional. Summed up: as §3
In test [20] the test system is Rattus norvegicus. The test can be described thus: The compound was tested at a dose of 0.3 mmol/kg ex vivo for collagen induced platelet aggregation in rat. It is filed as functional. The essentials: as §3
Test [21] concerns Rattus norvegicus. In words: The compound was tested ex vivo at a dose of 0.08 mmol/kg for collagen induced platelet aggregation in rat. It is filed as functional. Summed up:
as §3

The test system of test [22] is Cavia porcellus. The test can be described thus: The compound was tested ex vivo at a dose of 0.04 mmol/kg for ADP induced platelet aggregation in guinea pig.
Test [23] concerns Rattus norvegicus. In words: The compound was tested ex vivo at a dose of 0.15 mmol/kg for collagen induced platelet aggregation in rat.
Test [24] deals with Rattus norvegicus. In words: The compound was tested ex vivo at a dose of 0.04 mmol/kg for ADP induced platelet aggregation in rat. In kind it is functional. The essentials: as §2
Test [25] relates to Rattus norvegicus. The test can be described thus: The compound was tested ex vivo at a dose of 0.04 mmol/kg for collagen induced platelet aggregation in rat. In kind it is functional. The essentials: as §3
Test [26] has as its system Cavia porcellus. In words: The compound was tested ex vivo at a dose of 0.02 mmol/kg for collagen induced platelet aggregation in guinea pig. It is filed as functional. Summed up: as §3
Test [27] relates to Rattus norvegicus. In words: The compound was tested ex vivo at a dose of 0.08 mmol/kg for ADP induced platelet aggregation in rat. It is filed as functional. The essentials:
as §2

For test [28], the system named is Cavia porcellus. In words: The compound was tested ex vivo at a dose of 0.04 mmol/kg for ADP induced platelet aggregation in guinea pig. It is filed as functional. Summed up:
as §2

Structures can show the parent of a compound that is named as a salt.

For orientation: IC50 means the midpoint of a concentration-inhibition curve. In the case of `Clc1ccccc1CN1CCc2sccc2C1` [TICLOPIDINE HYDROCHLORIDE], the IC50 was determined as 1060 µM in the test listed under Homo sapiens [1] and 2000 µM with Homo sapiens [2].
As for `O=c1c2ccccc2sn1CCCCCN1CC2CCC(CC2)C1`, the Activity in the test with Cavia porcellus [3] was 1.2; in the test on Cavia porcellus [4] it was 2.8.
Take `CCN(CC)CCn1sc2cc(OC)c(OC)cc2c1=O`: in the test with Cavia porcellus [5], the “collagen EC50 dose ratio (treated/control)” value was over 47. Also, the Activity is given as 2.2 in the test with Rattus norvegicus [6], 1.1 in the test with Cavia porcellus [7] and 1.5 in the test with Rattus norvegicus [8].
On to `O=c1c2ccccc2sn1CCN1CCCC1`, for which the Activity with Rattus norvegicus [9] is 0.9; in the test with Rattus norvegicus [10], 2.3; in the test with Cavia porcellus [11], 1.9; in the test on Cavia porcellus [12], 13.9. Also, in the test filed under Homo sapiens [13], the IC50 was 30 µM.
On to `COc1cc2sn(CCN3CC4CCC(CC4)C3)c(=O)c2cc1OC`, for which the Activity with Rattus norvegicus [14] was 1.9; in the test with Rattus norvegicus [15], 1.4; in the test with Cavia porcellus [5], 1.6; in the test on Cavia porcellus [16], 1; with Cavia porcellus [17], 1.7; in the test with Cavia porcellus [18], 1.1. In addition, the Activity was 1.3 in the test on Cavia porcellus [11], 1.9 in the test with Cavia porcellus [19], 2.9 in the test on Rattus norvegicus [8] and over 5.8 in the test on Rattus norvegicus [20]. Also, the IC50 in the test listed under Homo sapiens [1] came to 110 µM.
Take `O=C1C(CC[S+]([O-])c2ccccc2)C(=O)N(c2ccccc2)N1c1ccccc1` (stereo not drawn) [SULFINPYRAZONE]: the Activity amounted to 1.8 in the test with Rattus norvegicus [21]; 3.2 in the test on Cavia porcellus [5]; 1.1 in the test on Cavia porcellus [22]; 6.2 with Cavia porcellus [17]; 1.2 in the test on Rattus norvegicus [23]; 1 with Rattus norvegicus [24]. Besides, the Activity in the test with Cavia porcellus [18] was 1.6; in the test on Cavia porcellus [11], 1.1; with Rattus norvegicus [25], 1.3; in the test on Cavia porcellus [26], 2.9; in the test with Rattus norvegicus [27], 1.2; in the test on Cavia porcellus [28], 1.1. This molecule gave an Activity in the test with Rattus norvegicus [8] of 1.1. Also, in the test listed under Homo sapiens [13], the IC50 was 870 µM.
